Assay results taken from ChEMBL document CHEMBL1144933, “Novel bioactive and stable neurotensin peptide analogues capable of delivering radiopharmaceuticals and molecular beacons to tumors” (J Med Chem, 2003).
Where a SMILES comes first, the peptide text is derived from it. [ ]: non-standard residue; d: D form. The star is where a group is joined. Gly(1-amidinopiperidin-4-yl) = N=C(N)N1CCC([C@H](N)C(=O)O)CC1; DTPA = O=C(O)CN(CCN(CC(=O)O)CC(=O)O)CCN(CC(=O)O)CC(=O)*; Gly(piperidin-4-yl) = N[C@H](C(=O)O)C1CCNCC1; Tle = CC(C)(C)[C@H](N)C(=O)O

Tests used:
[1] = target: Neurotensin receptor type 1 (Homo sapiens, UniProt P30989); test: Binding affinity towards neurotensin receptor in membranes prepared from HT-29 cell line, relative to [111In]-labeled neurotensin peptide
[2] = system: Mus musculus; test: Biodistribution of [111In]DTPA-NT in HT-29 tumor implanted SCID mice tumor at 4 h postinjection LSA administration; assay type: ADME, organism-based; settings: in vivo
Procedure, shortened: (§1)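 Receptor-blocking (low specific activity) arm in male SCID mice with s.c. HT29 flank xenografts of about 0.3 g. Two animals received the same activity (10 μCi, jugular vein) diluted with cold NT to 0.5 Ci/mmol. Tissues were collected after cervical dislocation, radioassayed, and expressed as %ID/g.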

[3] = system: Mus musculus; test: Biodistribution of [111In]-DTPA-NT in HT-29 tumor implanted SCID mice spleen at 1 hr postinjection; assay type: ADME, organism-based; settings: in vivo
Procedure, shortened: (§2)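 Male SCID mice bore HT29 xenografts from 1 × 10^6 cells given s.c. in both rear flanks. Tumours reached about 0.3 g by day 14. Under Metofane anaesthesia, mice received 20 μL (10 μCi) of 111In-DTPA-NT analogue (1400 Ci/mmol) via the jugular vein. Groups of n = 3 were killed by cervical dislocation at 1 and 4 h. Blood and tissues were gamma-counted and reported as %ID/g ± SE.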

[4] = system: Mus musculus; test: Biodistribution of [111In]-DTPA-NT in HT-29 tumor implanted SCID mice spleen at 4 hr postinjection LSA administration; assay type: ADME, organism-based; settings: in vivo; procedure, shortened: as §1
[5] = system: Mus musculus; test: Biodistribution of [111In]DTPA-NT in HT-29 tumor implanted SCID mice blood at 1 h postinjection; assay type: ADME, organism-based; settings: in vivo; procedure, shortened: as §2
[6] = system: Mus musculus; test: Biodistribution of [111In]-DTPA-NT in HT-29 tumor implanted SCID mice pancreas at 4 h postinjection; assay type: ADME, organism-based; settings: in vivo; procedure, shortened: as §2
[7] = system: Mus musculus; test: Biodistribution of [111In]DTPA-NT in HT-29 tumor implanted SCID mice liver at 4 h postinjection; assay type: ADME, organism-based; settings: in vivo; procedure, shortened: as §2
[8] = system: Mus musculus; test: Biodistribution of [111In]DTPA-NT in HT-29 tumor implanted SCID mice muscle at 1 h postinjection; assay type: ADME, organism-based, Muscle tissue; settings: in vivo; procedure, shortened: as §2
[9] = system: Mus musculus; test: Biodistribution of [111In]-DTPA-NT in HT-29 tumor implanted SCID mice kidneys at 4 hr postinjection LSA administration; assay type: ADME, organism-based, Kidney; settings: in vivo; procedure, shortened: as §1
[10] = system: Mus musculus; test: Biodistribution of [111In]-DTPA-NT in HT-29 tumor implanted SCID mice pancreas at 4 hr postinjection LSA administration; assay type: ADME, organism-based; settings: in vivo; procedure, shortened: as §1
[11] = system: Mus musculus; test: Biodistribution of [111In]DTPA-NT in HT-29 tumor implanted SCID mice spleen at 4 h postinjection; assay type: ADME, organism-based; settings: in vivo; procedure, shortened: as §2
[12] = system: Mus musculus; test: Biodistribution of [111In]DTPA-NT in HT-29 tumor implanted SCID mice muscle at 4 h postinjection; assay type: ADME, organism-based, Muscle tissue; settings: in vivo; procedure, shortened: as §2
[13] = system: Mus musculus; test: Biodistribution of [111In]-DTPA-NT in HT-29 tumor implanted SCID mice liver at 4 hr postinjection LSA administration; assay type: ADME, organism-based; settings: in vivo; procedure, shortened: as §1
[14] = system: Mus musculus; test: Biodistribution of [111In]-DTPA-NT in HT-29 tumor implanted SCID mice muscle at 4 hr postinjection LSA administration; assay type: ADME, organism-based, Muscle tissue; settings: in vivo; procedure, shortened: as §1
[15] = system: Mus musculus; test: Biodistribution of [111In]DTPA-NT in HT-29 tumor implanted SCID mice blood at 4 h postinjection; assay type: ADME, organism-based; settings: in vivo; procedure, shortened: as §2
[16] = system: Mus musculus; test: Biodistribution of [111In]DTPA-NT in HT-29 tumor implanted SCID mice pancreas at 1 h postinjection; assay type: ADME, organism-based; settings: in vivo; procedure, shortened: as §2
[17] = system: Mus musculus; test: Biodistribution of [111In]-DTPA-NT in HT-29 tumor implanted SCID mice tumor at 4 hr postinjection; assay type: ADME, organism-based; settings: in vivo; procedure, shortened: as §2
[18] = system: Mus musculus; test: Biodistribution of [111In]-DTPA-NT in HT-29 tumor implanted SCID mice blood at 4 hr postinjection LSA administration; assay type: ADME, organism-based; settings: in vivo; procedure, shortened: as §1
[19] = system: Mus musculus; test: Biodistribution of [111In]DTPA-NT in HT-29 tumor implanted SCID mice liver at 1 h postinjection; assay type: ADME, organism-based; settings: in vivo; procedure, shortened: as §2
[20] = system: Mus musculus; test: Biodistribution of [111In]DTPA-NT in HT-29 tumor implanted SCID mice kidneys at 1 h postinjection; assay type: ADME, organism-based, Kidney; settings: in vivo; procedure, shortened: as §2
[21] = system: Mus musculus; test: Biodistribution of [111In]DTPA-NT in HT-29 tumor implanted SCID mice tumor at 1 h postinjection; assay type: ADME, organism-based; settings: in vivo; procedure, shortened: as §2
[22] = system: Mus musculus; test: Biodistribution of [111In]DTPA-NT in HT-29 tumor implanted SCID mice kidneys at 4 h postinjection; assay type: ADME, organism-based, Kidney; settings: in vivo; procedure, shortened: as §2

Chain of Neurotensin receptor type 1 (P30989 whole entry): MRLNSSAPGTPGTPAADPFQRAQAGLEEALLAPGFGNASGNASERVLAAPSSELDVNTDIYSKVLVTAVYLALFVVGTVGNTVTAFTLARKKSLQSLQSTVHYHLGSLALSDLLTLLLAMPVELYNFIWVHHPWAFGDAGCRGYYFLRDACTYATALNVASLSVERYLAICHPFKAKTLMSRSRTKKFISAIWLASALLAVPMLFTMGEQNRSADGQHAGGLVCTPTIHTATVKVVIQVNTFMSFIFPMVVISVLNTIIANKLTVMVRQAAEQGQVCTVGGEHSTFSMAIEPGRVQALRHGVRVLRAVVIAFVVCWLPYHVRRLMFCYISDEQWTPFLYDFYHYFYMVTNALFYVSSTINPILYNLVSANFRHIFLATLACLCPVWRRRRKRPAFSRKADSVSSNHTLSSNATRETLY

IC50 [1]: 0.3 nM | ID/g tissue [2]: 0.263% | ID/g tissue [3]: 0.18% | ID/g tissue [4]: 0.088% | ID/g tissue [5]: 0.416% | ID/g tissue [6]: 0.03% | ID/g tissue [7]: 0.133% | ID/g tissue [8]: 0.092% | ID/g tissue [9]: 5.725% | ID/g tissue [10]: 0.051% | ID/g tissue [11]: 0.085% | ID/g tissue [12]: 0.021% | ID/g tissue [13]: 0.168% | ID/g tissue [14]: 0.03% | ID/g tissue [15]: 0.03% | ID/g tissue [16]: 0.152% | ID/g tissue [17]: 2.177% | ID/g tissue [18]: 0.027% | ID/g tissue [19]: 0.203% | ID/g tissue [20]: 6.141% | ID/g tissue [21]: 2.831% | ID/g tissue [22]: 4.841%
Structure (SMILES): CC(C)C[C@H](NC(=O)[C@@H](NC(=O)[C@H](Cc1ccc(O)cc1)NC(=O)[C@@H]1CCCN1C(=O)[C@H](CCCN=C(N)N)NC(=O)[C@@H](NC(=O)[C@@H]1CCCN1C(=O)[C@@H](NC(=O)CN(CCN(CCN(CC(=O)O)CC(=O)O)CC(=O)O)CC(=O)O)C1CCNCC1)C1CCN(C(=N)N)CC1)C(C)(C)C)C(=O)O ({DTPA}-[Gly(piperidin-4-yl)]P[Gly(1-amidinopiperidin-4-yl)]RPY[Tle]L-OH)
